In ChEMBL document CHEMBL3877250, “Design, synthesis, and biological evaluation of (2E)-(2-oxo-1, 2-dihydro-3H-indol-3-ylidene)acetate derivatives as anti-proliferative agents through ROS-induced cell apoptosis” (Eur J Med Chem, 2016):
pIC50: −log10 of the molar value.

Assays:
[1] = Cytotoxicity against human Saos2 cells assessed as growth inhibition at 20 uM after 72 hrs by CCK-8 assay; format: functional; details: SAOS-2, 72 h, read-out: GI
How it was run: (§1)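 Cells kept in RPMI 1640 with 10% heat-inactivated fetal calf serum and 1% streptomycin/penicillin at 37 °C, 5% CO2. After compound exposure, CCK-8 was added and cells were incubated 4 h at 37 °C, then absorbance was read at 450 nm. Viability is relative to untreated cells (100%). IC50 comes from nonlinear regression, mean of three separate determinations. Single-concentration screen at 20 µM.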

[2] = Cytotoxicity against human L02 cells assessed as growth inhibition at 20 uM after 72 hrs by CCK-8 assay; format: toxicity, cell-based; details: read-out: GI; how it was run: as §1
[3] = Cytotoxicity against human OVCAR3 cells after 72 hrs by CCK-8 assay; format: functional, cell-based; details: OVCAR-3, 72 h; how it was run: as §1
HCT-116 [4] = experiment: Induction of apoptosis in human HCT116 cells assessed as necrotic cells at 0.5 uM after 48 hrs by Annexin V-FITC/propidium iodide staining based flow cytometry (reference value: 0.8%); format: functional
HCT-116 [5] = experiment: Induction of apoptosis in human HCT116 cells assessed as necrotic cells at 16 uM after 48 hrs by Annexin V-FITC/propidium iodide staining based flow cytometry (reference value: 0.8%); format: functional
[6] = Cell cycle arrest in human HCT116 cells assessed as G1 phase accumulation at 0.5 uM after 48 hrs by Annexin V-FITC/propidium iodide staining based flow cytometry (reference value: 40.83%); format: functional; details: HCT-116
[7] = Cell cycle arrest in human HCT116 cells assessed as S phase accumulation at 0.5 uM after 48 hrs by Annexin V-FITC/propidium iodide staining based flow cytometry (reference value: 28.43%); format: functional; details: HCT-116
[8] = Cell cycle arrest in human HCT116 cells assessed as G2/M phase accumulation at 0.5 uM after 48 hrs by Annexin V-FITC/propidium iodide staining based flow cytometry (reference value: 25.3%); format: functional; details: HCT-116
[9] = Cell cycle arrest in human HCT116 cells assessed as G1 phase accumulation at 1 uM after 48 hrs by Annexin V-FITC/propidium iodide staining based flow cytometry (reference value: 40.83%); format: functional; details: HCT-116
[10] = Cell cycle arrest in human HCT116 cells assessed as S phase accumulation at 2 uM after 48 hrs by Annexin V-FITC/propidium iodide staining based flow cytometry (reference value: 28.43%); format: functional; details: HCT-116
[11] = Cell cycle arrest in human HCT116 cells assessed as G2/M phase accumulation at 4 uM after 48 hrs by Annexin V-FITC/propidium iodide staining based flow cytometry (reference value: 25.3%); format: functional; details: HCT-116

Which inhibition of growth at 20 µM [1] does the source give for `CC(C)(C)OC(=O)/C=C1/C(=O)Nc2ccccc21` here?
Its inhibition of growth at 20 µM is 83.3%.

What about the inhibition at 72 h, 20 µM [2] of the same compound?
The inhibition at 72 h, 20 µM was 64.1%.

And the pIC50 [3]?
The pIC50 was 5.18.

And the Activity (HCT-116 [4])?
The Activity was 0.6%.

What about the Activity (HCT-116 [5]) of the same compound?
Its Activity is 2.1%.

And the Activity [6]?
Its Activity is 40.9%.

What about the Activity [7] of the same compound?
Its Activity is 28.9%.

What about the Activity [8] of the same compound?
The Activity was 27.4%.

What about the Activity [9] of the same compound?
Its Activity is 25.4%.

What about the Activity [10] of the same compound?
The Activity was 25.2%.

What about the Activity [11] of the same compound?
Its Activity is 11.7%.
